# Measurements taken from ChEMBL document CHEMBL1914327, “Unichiral 2-(2'-pyrrolidinyl)-1,4-benzodioxanes: the 2R,2'S diastereomer of the N-methyl-7-hydroxy analogue is a potent α4β2- and α6β2-nicotinic acetylcholine receptor partial agonist” (J Med Chem, 2011).
# Active and inactive are the calls of the source. The calls are words filed in the database; no cut-off is given here.
# Legend:
# [1] = molecular target: T1, Neuronal acetylcholine receptor; alpha4/beta2 (Rattus norvegicus, UniProt P09483+P12390); experiment: Displacement of [3H]epibatidine from alpha4beta2 nAChR in Sprague-Dawley rat cerebral cortex by beta counting; assay type: tissue-based
# T1 sequence (P09483 whole entry): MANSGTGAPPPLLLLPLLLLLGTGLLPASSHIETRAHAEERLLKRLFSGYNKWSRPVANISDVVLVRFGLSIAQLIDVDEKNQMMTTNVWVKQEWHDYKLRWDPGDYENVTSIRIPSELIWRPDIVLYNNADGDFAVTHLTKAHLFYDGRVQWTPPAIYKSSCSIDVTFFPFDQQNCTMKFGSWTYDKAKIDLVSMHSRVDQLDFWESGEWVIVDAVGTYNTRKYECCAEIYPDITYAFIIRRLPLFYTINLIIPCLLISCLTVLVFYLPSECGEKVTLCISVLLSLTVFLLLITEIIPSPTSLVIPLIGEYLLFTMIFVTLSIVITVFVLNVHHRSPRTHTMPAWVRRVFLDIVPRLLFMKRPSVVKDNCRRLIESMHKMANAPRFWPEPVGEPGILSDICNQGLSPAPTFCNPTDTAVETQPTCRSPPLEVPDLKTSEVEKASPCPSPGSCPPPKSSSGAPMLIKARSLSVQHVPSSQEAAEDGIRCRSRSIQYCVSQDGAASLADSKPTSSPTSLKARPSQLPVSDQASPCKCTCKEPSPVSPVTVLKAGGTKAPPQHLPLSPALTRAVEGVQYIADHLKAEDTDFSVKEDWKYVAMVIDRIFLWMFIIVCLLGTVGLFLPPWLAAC
# T1 sequence (P12390 whole entry): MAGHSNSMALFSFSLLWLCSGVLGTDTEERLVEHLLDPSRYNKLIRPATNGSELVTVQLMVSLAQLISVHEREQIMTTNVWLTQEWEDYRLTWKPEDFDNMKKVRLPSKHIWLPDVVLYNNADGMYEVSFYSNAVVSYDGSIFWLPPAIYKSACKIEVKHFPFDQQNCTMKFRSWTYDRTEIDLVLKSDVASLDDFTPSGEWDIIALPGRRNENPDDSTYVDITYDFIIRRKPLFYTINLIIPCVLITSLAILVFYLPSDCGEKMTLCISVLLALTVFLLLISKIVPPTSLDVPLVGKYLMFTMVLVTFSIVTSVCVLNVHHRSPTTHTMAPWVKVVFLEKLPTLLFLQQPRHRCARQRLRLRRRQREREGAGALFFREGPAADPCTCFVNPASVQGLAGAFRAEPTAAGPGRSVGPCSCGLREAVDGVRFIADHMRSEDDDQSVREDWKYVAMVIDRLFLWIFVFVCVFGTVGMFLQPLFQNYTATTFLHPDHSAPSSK
# Outline: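 Sprague-Dawley rat cortical membranes in Tris buffer pH 7 with protease inhibitors. Membranes first blocked with 1 μM α-bungarotoxin. Compound (10 pM to 10 mM) preincubated 30 min at rt, then 0.1 nM [3H]epibatidine (final) added overnight at 4 °C. Nonspecific binding defined with 100 nM unlabeled epibatidine. Filtered and beta counted. Ki from three independent experiments fitted by LIGAND.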
# [2] = molecular target: Neuronal acetylcholine receptor subunit alpha-7 (Rattus norvegicus, UniProt Q05941); experiment: Displacement of [125I]alpha-bungarotoxin from alpha7 nAChR in Sprague-Dawley rat cerebral cortex […]; assay type: tissue-based
# Chain of Neuronal acetylcholine receptor subunit alpha-7 (Q05941 whole entry): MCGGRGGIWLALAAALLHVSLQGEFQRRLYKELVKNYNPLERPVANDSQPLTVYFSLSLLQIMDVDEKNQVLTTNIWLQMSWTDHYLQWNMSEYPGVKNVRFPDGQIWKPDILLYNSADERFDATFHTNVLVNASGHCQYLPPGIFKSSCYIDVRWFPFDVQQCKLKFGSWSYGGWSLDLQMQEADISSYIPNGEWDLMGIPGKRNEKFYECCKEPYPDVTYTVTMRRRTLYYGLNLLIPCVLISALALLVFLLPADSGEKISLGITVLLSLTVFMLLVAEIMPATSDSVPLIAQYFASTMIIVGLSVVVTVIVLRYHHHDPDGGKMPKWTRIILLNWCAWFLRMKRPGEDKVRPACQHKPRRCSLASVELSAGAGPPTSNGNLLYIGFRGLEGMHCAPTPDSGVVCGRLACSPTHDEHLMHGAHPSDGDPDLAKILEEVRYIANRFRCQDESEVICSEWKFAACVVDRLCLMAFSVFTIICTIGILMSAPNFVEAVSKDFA
# [3] = molecular target: T2, Neuronal acetylcholine receptor subunit alpha-6/beta-3 (Rattus norvegicus) (UniProt P12391+P43143); experiment: Agonist activity at rat alpha6beta2 nAChR assessed as [3H]dopamine release from rat striatum by beta counting relative to 10 uM nicotine; assay type: functional
# [4] = molecular target: T3, Neuronal acetylcholine receptor; alpha4/beta2 (Rattus norvegicus) (UniProt P09483+P12390); experiment: Agonist activity at rat alpha4beta2 nAChR assessed as [3H]dopamine release from rat striatum by beta counting relative to 10 uM nicotine; assay type: functional
# Outline: (§1)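 Rat striatal slices (150 μm) were preloaded for 30 min with 100 nM [3H]DA in Krebs buffer containing 10 μM pargyline, then washed with pargyline plus 0.5 μM nomifensine. Slices were exposed to agonist for 5 min at 37 °C. […] EC50/Emax came from nonlinear regression; six replicates, ≥3 experiments.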
# [5] = molecular target: T1, Neuronal acetylcholine receptor; alpha4/beta2; experiment: Agonist activity at rat alpha4beta2 nAChR assessed as [3H]dopamine release by beta counting; assay type: functional; outline: as §1
# Rattus norvegicus = organism: Rattus norvegicus; experiment: Selectivity ratio of Ki for alpha7 nAChR in Sprague-Dawley rat cerebral cortex to Ki for alpha4beta2 nAChR in Sprague-Dawley rat cerebral cortex; assay type: tissue-based
# Outline: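 Sprague-Dawley rat cortical membranes, with compound (10 pM–10 mM) preincubated 30 min at rt. α4β2 assay: membranes pretreated with 1 μM α-bungarotoxin, then 0.1 nM [3H]epibatidine overnight at 4 °C. α7 assay: 1 nM [125I]α-bungarotoxin overnight at rt. Ki values were from LIGAND fits of three experiments, and the ratio was taken from these Ki values.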
# [6] = molecular target: Neuronal acetylcholine receptor; alpha3/beta4 (Rattus norvegicus, UniProt P04757+P12392); experiment: Partial agonist activity at rat alpha3beta4 nAChR assessed as [3H]noradrenaline release from rat […] by beta counting; assay type: functional
# Chain of Neuronal acetylcholine receptor; alpha3/beta4 (Rattus norvegicus, UniProt P04757+P12392) (P04757 whole entry): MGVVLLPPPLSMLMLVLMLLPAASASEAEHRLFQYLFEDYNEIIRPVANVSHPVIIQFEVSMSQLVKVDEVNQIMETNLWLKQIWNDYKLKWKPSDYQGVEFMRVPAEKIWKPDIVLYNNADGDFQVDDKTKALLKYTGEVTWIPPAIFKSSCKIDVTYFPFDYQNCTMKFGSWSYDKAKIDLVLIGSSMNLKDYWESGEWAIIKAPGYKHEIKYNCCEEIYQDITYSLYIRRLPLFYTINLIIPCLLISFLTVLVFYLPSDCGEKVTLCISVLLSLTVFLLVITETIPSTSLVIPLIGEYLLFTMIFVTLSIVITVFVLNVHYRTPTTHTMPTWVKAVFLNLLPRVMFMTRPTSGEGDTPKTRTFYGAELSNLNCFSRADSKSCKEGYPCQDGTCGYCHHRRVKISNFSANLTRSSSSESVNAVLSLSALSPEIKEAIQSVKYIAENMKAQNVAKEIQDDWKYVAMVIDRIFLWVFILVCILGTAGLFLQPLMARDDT
# Chain of Neuronal acetylcholine receptor; alpha3/beta4 (Rattus norvegicus, UniProt P04757+P12392) (P12392 whole entry): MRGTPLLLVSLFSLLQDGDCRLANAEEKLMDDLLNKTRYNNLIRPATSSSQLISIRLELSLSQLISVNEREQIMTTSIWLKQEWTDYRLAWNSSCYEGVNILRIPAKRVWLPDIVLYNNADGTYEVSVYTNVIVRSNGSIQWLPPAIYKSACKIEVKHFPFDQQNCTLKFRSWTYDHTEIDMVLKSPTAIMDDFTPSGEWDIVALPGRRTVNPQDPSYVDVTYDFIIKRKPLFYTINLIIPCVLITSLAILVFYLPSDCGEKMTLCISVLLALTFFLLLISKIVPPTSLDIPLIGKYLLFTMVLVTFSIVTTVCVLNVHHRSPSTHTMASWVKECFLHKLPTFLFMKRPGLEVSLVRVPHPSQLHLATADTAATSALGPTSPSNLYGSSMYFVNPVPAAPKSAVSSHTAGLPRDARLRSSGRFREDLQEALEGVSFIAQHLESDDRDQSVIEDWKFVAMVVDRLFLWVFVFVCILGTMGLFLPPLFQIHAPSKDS
# [7] = molecular target: T3, Neuronal acetylcholine receptor; alpha4/beta2 (Rattus norvegicus); experiment: Partial agonist activity at Nicotinic acetylcholine alpha4beta2 receptor in rat striatum assessed as [3H]dopamine release by beta counting relative to nicotine; assay type: functional, tissue-based; outline: as §1
# HEK293 = experiment: Selectivity ratio of Ki for human alpha3beta4 nAChR expressed in human HEK293 cells to Ki for alpha4beta2 nAChR in rat cerebral cortex; assay type: cell-based
# [8] = molecular target: T2, Neuronal acetylcholine receptor subunit alpha-6/beta-3 (Rattus norvegicus); experiment: Partial agonist activity at alpha6beta2 nAChR in rat striatum assessed as decrease in [3H]dopamine release by beta counting in the presence of antagonist alphaconotoxin MII; assay type: functional, tissue-based
# [9] = molecular target: Neuronal acetylcholine receptor; alpha3/beta4 (Homo sapiens, UniProt P30926+P32297); experiment: Displacement of [3H]epibatidine from human alpha3beta4 nAChR expressed in human HEK293 cells by scintillation counting; assay type: cell-based
# Chain of Neuronal acetylcholine receptor; alpha3/beta4 (Homo sapiens, UniProt P30926+P32297) (P30926 whole entry): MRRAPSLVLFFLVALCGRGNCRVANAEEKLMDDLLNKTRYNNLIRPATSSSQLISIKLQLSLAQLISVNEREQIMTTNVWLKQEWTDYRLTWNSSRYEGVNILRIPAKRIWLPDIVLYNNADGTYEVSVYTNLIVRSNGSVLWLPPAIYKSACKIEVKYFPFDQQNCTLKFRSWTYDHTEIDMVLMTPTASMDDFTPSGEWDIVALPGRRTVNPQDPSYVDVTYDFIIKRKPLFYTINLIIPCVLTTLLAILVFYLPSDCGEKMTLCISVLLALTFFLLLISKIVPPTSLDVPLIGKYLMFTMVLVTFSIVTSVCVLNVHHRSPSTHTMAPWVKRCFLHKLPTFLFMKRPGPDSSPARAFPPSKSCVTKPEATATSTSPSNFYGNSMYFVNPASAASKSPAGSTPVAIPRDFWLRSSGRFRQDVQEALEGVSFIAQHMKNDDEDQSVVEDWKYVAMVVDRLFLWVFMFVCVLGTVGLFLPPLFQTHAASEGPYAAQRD
# Chain of Neuronal acetylcholine receptor; alpha3/beta4 (Homo sapiens, UniProt P30926+P32297) (P32297 whole entry): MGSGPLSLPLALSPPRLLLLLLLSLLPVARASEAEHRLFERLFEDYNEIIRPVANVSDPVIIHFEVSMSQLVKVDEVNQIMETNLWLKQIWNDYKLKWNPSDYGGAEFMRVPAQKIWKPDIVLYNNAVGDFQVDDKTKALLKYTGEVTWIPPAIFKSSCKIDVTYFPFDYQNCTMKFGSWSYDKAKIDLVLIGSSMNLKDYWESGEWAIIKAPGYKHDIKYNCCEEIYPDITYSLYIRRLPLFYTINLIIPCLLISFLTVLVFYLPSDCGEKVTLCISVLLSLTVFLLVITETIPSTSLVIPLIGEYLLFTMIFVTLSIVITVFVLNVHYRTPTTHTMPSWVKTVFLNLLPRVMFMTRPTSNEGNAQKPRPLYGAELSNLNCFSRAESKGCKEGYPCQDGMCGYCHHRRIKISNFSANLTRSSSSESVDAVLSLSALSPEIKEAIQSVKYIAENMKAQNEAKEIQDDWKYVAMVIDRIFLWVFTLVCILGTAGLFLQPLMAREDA
# Outline: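 Membranes from HEK293 cells transiently transfected with α3 and β4 cDNAs (harvested at 48 h). Compound was preincubated for 5 min, then 0.25 nM [3H]epibatidine was added overnight at 4 °C in Tris buffer (pH 7) with BSA and no Tween. Nonspecific binding used 100 nM epibatidine. Ki was fitted from three experiments in triplicate.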
# [10] = molecular target: T1, Neuronal acetylcholine receptor; alpha4/beta2; experiment: Partial agonist activity at Nicotinic acetylcholine alpha4beta2 receptor in rat striatum assessed as [3H]dopamine release by beta counting; assay type: functional, tissue-based
# Outline: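 Rat striatal slices (150 μm) were preloaded for 30 min with 100 nM [3H]DA in Krebs buffer containing 10 μM pargyline, then washed with pargyline plus 0.5 μM nomifensine. Slices were exposed to agonist for 5 min at 37 °C.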
Structure (SMILES),Ki [1] [µM],Ki [2] [µM],other results
Oc1ccc2c(c1)O[C@@H]([C@@H]1CCCN1)CO2,1.2,53,
CN1CCC[C@H]1[C@H]1COc2ccc(Br)cc2O1,3,22,Kd [1]: 0.036 nM; Kd [2]: 0.0003 µM
COc1ccc2c(c1)O[C@H]([C@@H]1CCCN1C)CO2,17,32,
Cc1ccc2c(c1)O[C@H]([C@@H]1CCCN1C)CO2,42,126,
Oc1ccc2c(c1)O[C@@H]([C@H]1CCCN1)CO2,18,35,
COc1ccc2c(c1)O[C@@H]([C@@H]1CCCN1C)CO2,4.2,26,
CN1CCC[C@H]1[C@@H]1COc2ccc(-c3ccccc3)cc2O1,35,36,
CN1CCC[C@H]1[C@@H]1COc2ccc(Br)cc2O1,8.1,22,
CN1CCC[C@H]1[C@@H]1COc2ccc(CO)cc2O1,51,60,
CC(C)Oc1ccc2c(c1)O[C@H]([C@@H]1CCCN1C)CO2,9.3,6.1,
CC(=O)c1ccc2c(c1)O[C@H]([C@@H]1CCCN1C)CO2 (racemic),97,110,
Oc1ccc2c(c1)O[C@H]([C@@H]1CCCN1)CO2,9,33,
CN1CCC[C@@H]1[C@H]1COc2ccc(O)cc2O1,3.5,4.5,
Cc1ccc2c(c1)O[C@@H]([C@@H]1CCCN1C)CO2,5.7,64,
Oc1ccc2c(c1)O[C@H]([C@H]1CCCN1)CO2,1.3,3,
c1cnc2cc3c(cc2n1)[C@@H]1CNC[C@H]3C1 [VARENICLINE],,,Efficacy [3]: 49%; Efficacy [4]: 49%; EC50 [5]: 0.046 µM
CC(C)Oc1ccc2c(c1)O[C@@H]([C@@H]1CCCN1C)CO2,3.2,43,
CN1CCC[C@H]1[C@H]1COc2ccc(O)cc2O1,0.421,20,Ratio Ki (Rattus norvegicus): 47
CC(=O)c1ccc2c(c1)O[C@@H]([C@@H]1CCCN1C)CO2,11.7,30,
CN1CCC[C@H]1[C@H]1COc2ccc(-c3ccccc3)cc2O1,3.1,51,
CN1CCC[C@H]1[C@@H]1COc2ccc(O)cc2O1,0.012,0.427,Ratio Ki (Rattus norvegicus): 35; EC50 [6]: 17.6 µM; Efficacy [7]: 51%; Ratio Ki (HEK293): 26; Activity [8]: inactive; Ki [9]: 0.31 µM; EC50 [10]: 0.082 µM
CN1CCC[C@@H]1[C@@H]1COc2ccc(O)cc2O1,3,1.3,
CN1CCC[C@H]1[C@H]1COc2ccc(CO)cc2O1,9.5,12,
